Experiments:
Human alphaherpesvirus 2 = experiment: Antiviral activity against Human herpesvirus 2 strain 333 infected in African green monkey CV1 cells assessed as log reduction in viral titer at 100 uM; format: functional, CV-1
In short: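 Lab strain HSV-2 333 was grown and titrated either in CV-1 cells or in Vero cells. Virus was incubated with 100 μM EGCG for 60 min, then titrated as tenfold dilutions for 5 days at 37°C with CPE scoring. Reed-Muench TCID50 of treated versus control virus gave the titer decrease. Mean of three experiments.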

Human alphaherpesvirus 1 = experiment: Antiviral activity against Human herpesvirus 1 F1 infected in African green monkey Vero cells assessed as log reduction in viral titer at 100 uM

`O=C(O[C@@H]1Cc2c(O)cc(O)cc2O[C@@H]1c1ccc(O)c(O)c1)c1cc(O)c(O)c(O)c1` [EPICATECHIN GALLATE] was tested, and the FC (Human alphaherpesvirus 2) was “>=1”.

Compound `O=C(O[C@@H]1Cc2c(O)cc(O)cc2O[C@H]1c1cc(O)c(O)c(O)c1)c1cc(O)c(O)c(O)c1` [GALLOCATECHIN GALLATE] has an FC (Human alphaherpesvirus 2) of 4 and an FC (Human alphaherpesvirus 1) of 3.5.

From ChEMBL document CHEMBL1629542, “Epigallocatechin gallate inactivates clinical isolates of herpes simplex virus” (Antimicrob Agents Chemother, 2008)
